Columns and labels:
[1] = Photostability of the compound in DMF at 4089 +/- 0.164 10^-5mol/L measured up to 240 mins in presence of UV-light by UV-vis spectrophotometric analysis; details: 4 h
[2] = Photostability of the compound in DMF at 2275 +/- 0.091 10^-5mol/L measured up to 240 mins in presence of UV-light by UV-vis spectrophotometric analysis; details: 4 h
[3] = Cytotoxicity against human HeLa cells after 24 hrs by MTS assay; type: functional, cell-based
Outline: (§1)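 Cells were exposed for 24 h to compound diluted 1:10, 1:100, 1:1000 and 1:10,000 from a 4 mg/ml DMSO stock; untreated controls were grown in non-modified medium. MTS was added for 2 h at 37 °C under 5% CO2, and absorbance was read at 490 nm. Viability is expressed as % of untreated control, averaged over three independent assays. EC50 or IC50 values were calculated from the plotted data.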

[4] = Cytotoxicity against human LEP-3 cells after 24 hrs by MTS assay; type: toxicity, cell-based
Outline: as §1

[5] = Cytotoxicity against human MDA-MB-231 cells after 24 hrs by MTS assay; type: functional, cell-based; details: MDA-MB-231, 24 h
Outline: as §1

[6] = Photostability of the compound in DMF at 2185 +/- 0.087 10^-5mol/L measured up to 240 mins in presence of UV-light by UV-vis spectrophotometric analysis; details: 4 h
[7] = Photostability of the compound in DMF at 5242 +/- 0.209 10^-5mol/L measured up to 240 mins in presence of UV-light by UV-vis spectrophotometric analysis; details: 4 h
[8] = Photostability of the compound in DMF at 3916 +/- 0.158 10^-5mol/L measured up to 240 mins in presence of UV-light by UV-vis spectrophotometric analysis; details: 4 h
[9] = Cytotoxicity against human HepG2 cells after 24 hrs by MTS assay; type: functional, cell-based; details: HepG2, 24 h
Outline: as §1

[10] = Cytotoxicity against human HT-29 cells after 24 hrs by MTS assay; type: functional, cell-based; details: HT-29, 24 h
Outline: as §1

[11] = Antiproliferative activity against human MDA-MB-231 cells after 24 hrs by MTS assay; type: functional, cell-based; details: MDA-MB-231, 24 h
Outline: as §1

[12] = tested on: HT-29; experiment: Ratio of IC50 for human LEP-3 cells to IC50 for human HT-29 cells
[13] = Antiproliferative activity against human HeLa cells after 24 hrs by MTS assay; type: functional, cell-based
Outline: as §1

[14] = Photostability of the compound in DMF assessed as drug degradation at 3128 +/- 0.125 10^-5mol/L measured after 240 mins in presence of UV-light by UV-vis spectrophotometric analysis; type: physicochemical; details: DMF solution under UV light; read-out: Drug degradation
[15] = Antiproliferative activity against human HT-29 cells after 24 hrs by MTS assay; type: functional, cell-based; details: HT-29, 24 h
Outline: as §1

[16] = Antiproliferative activity against human HepG2 cells after 24 hrs by MTS assay; type: functional, cell-based; details: HepG2, 24 h
Outline: as §1

[17] = Antiproliferative activity against human LEP-3 cells after 24 hrs by MTS assay; type: cell-based; details: LEP-3, 24 h
Outline: as §1

Row | Stability [1] | Stability [2] | Stability [6] | Stability [7] | Stability [8] | degraded at 4 h [14] | Compound | IC50 [3] | IC50 at 24 h [4] | IC50 [5] | IC50 [9] | IC50 [10] | EC50 [11] | Ratio IC50 [12] | EC50 [13] | EC50 [15] | EC50 [16] | EC50 [17]
1 | Stable | Stable | Stable | Stable | Stable | – | CCNc1nnc(CSc2nc3sc(C)c(C)c3c(=O)n2CC)s1 | 7.42 µM | 191 µM | 9.4 µM | 0.99 µM | 3.58 µM | – | – | – | – | – | –
2 | Stable | Stable | Stable | Stable | Stable | – | CCNc1nnc(CSc2nc3sc4c(c3c(=O)n2CC)CCCC4)s1 | – | 9.77 µM | – | 9.8 µM | 0.001 µM | 0.001 µM | 100 | 9.28 µM | – | – | –
3 | – | – | – | – | – | 30% | CCNC(=S)NNC(=O)CSc1nc2sc(C)c(C)c2c(=O)n1CC | – | 0.01 µM | – | – | – | 8.86 µM | – | 0.43 µM | 0.085 µM | – | –
4 | Stable | Stable | Stable | Stable | Stable | – | CCNc1nnc(CSc2nc3sc(C(=O)OCC)c(C)c3c(=O)n2CC)s1 | 0.83 µM | 0.089 µM | 2.13 µM | 9.51 µM | 9.12 µM | – | – | – | – | – | –
5 | Stable | Stable | Stable | Stable | Stable | – | CCNC(=S)NNC(=O)CSc1nc2sc3c(c2c(=O)n1CC)CCCC3 | – | – | – | – | – | 9.33 µM | – | 7.97 µM | 1.13 µM | 2.72 µM | 8.25 µM
6 | Stable | Stable | Stable | Stable | Stable | – | CCNC(=S)NNC(=O)CSc1nc2sc(C(=O)OCC)c(C)c2c(=O)n1CC | 8.71 µM | 0.8 µM | 0.000231 µM | 8.71 µM | 7.38 µM | – | – | – | – | – | –

From ChEMBL document CHEMBL3872203, “Synthesis, anticancer activity and photostability of novel 3-ethyl-2-mercapto-thieno[2,3-d]pyrimidin-4(3H)-ones” (Eur J Med Chem, 2016)
